Data from ChEMBL document CHEMBL4043295, “Marbostat-100 Defines a New Class of Potent and Selective Antiinflammatory and Antirheumatic Histone Deacetylase 6 Inhibitors” (J Med Chem, 2018).
Calls of active or inactive are those of the source. No cut-off for these calls is given here.

Legend:
Histone deacetylase 1 = Histone deacetylase 1 (Homo sapiens, UniProt Q13547); test: Inhibition of recombinant human C-terminal FLAG/His-tagged HDAC1 expressed in baculovirus-infected Sf21 insect cells using RHKK(Ac)AMC as substrate after 60 mins by fluorimeter
[1] = molecular target: Histone deacetylase 3/Nuclear receptor corepressor 2 (HDAC3/NCoR2) (Homo sapiens, UniProt O15379); test: biochemical; assay type: cell-based
Histone deacetylase 5 = Histone deacetylase 5 (Homo sapiens, UniProt Q9UQL6); test: Inhibition of recombinant human C-terminal His-tagged HDAC5 (656 to 1122 residues) expressed in baculovirus-infected insect cells using Boc-Lys(TFA)-AMC as substrate after 60 mins by fluorimeter
[2] = Inhibition of class 1 HDAC in human MV4-11 cells assessed as induction of histone hyperacetylation at 50 nM to 10 uM after 24 hrs by Western blot method; assay type: cell-based; settings: 0.05 µM
Procedure, shortened: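 MV4-11 cells were exposed to the inhibitor, from 5 nM to 10 µM for 24 h or at 50 nM for 10 min to 48 h. Lysates were immunoblotted for acetylated tubulin, acetylated histone H3 and HDAC6. Acetyl-tubulin was quantified by densitometry normalised to HSP90. MS-275 at 5 µM for 24 h was the comparator. Blots are representative of at least two independent experiments.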

HEL = test: Cell cycle arrest in human HEL cells at 5 to 1000 nM after 24 hrs by propidium iodide staining-based flow cytometric method; assay type: functional
PBMC = test: Induction of apoptosis in human PBMC at 50 to 1000 nM after 24 hrs by Annexin V/propidium iodide staining-based flow cytometric method; assay type: cell-based; settings: 1 µM
Mus musculus [3] = test: In vivo inhibition of HDAC6 in DBA/1J mouse assessed as induction of tubulin acetylation in liver at 0.6 mg […] by Western blot method; assay type: functional, organism-based
Mus musculus [4] = test: In vivo inhibition of HDAC6 in DBA/1J mouse assessed as induction of tubulin acetylation in kidney at 0.6 mg […] by Western blot method; assay type: functional, organism-based
Procedure, shortened: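 Male DBA/1J mice received 0.6 mg inhibitor; organs were collected 2.5 h later and stored at −80 °C. Liver and kidney lysates were immunoblotted for acetylated tubulin and compared with untreated controls. Representative of at least two experiments.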

Mus musculus [5] = test: Antiarthritic activity in DBA/1J mouse collagen-induced arthritis model assessed as decrease in sign of synovial inflammation at 30 mg/kg, ip administered every morning for 12 to 14 days; assay type: functional, organism-based
Procedure, shortened: (§1)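 Collagen type II-induced arthritis in mice, treated at 30 mg/kg versus vehicle. Arthritic paws were assessed histologically for synovial inflammation, cellular invasion, cartilage degradation and bone erosion.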

Mus musculus [6] = test: Antiarthritic activity in DBA/1J mouse collagen-induced arthritis model assessed as decrease in cellular invasion at 30 mg/kg, ip administered every morning for 12 to 14 days; assay type: functional, organism-based; procedure, shortened: as §1
Mus musculus [7] = test: Antiarthritic activity in DBA/1J mouse collagen-induced arthritis model assessed as decrease in degradation of cartilage at 30 mg/kg, ip administered every morning for 12 to 14 days; assay type: functional, organism-based; procedure, shortened: as §1
Mus musculus [8] = test: Toxicity in DBA/1J mouse collagen-induced arthritis model assessed as effect on red blood cell count at 30 mg/kg, ip administered every morning for 12 to 14 days measured post last dose relative to vehicle-treated control; assay type: organism-based; settings: in vivo
Mus musculus [9] = test: Toxicity in DBA/1J mouse collagen-induced arthritis model assessed as effect on white blood cell count at 30 mg/kg, ip administered every morning for 12 to 14 days measured post last dose relative to vehicle-treated control; assay type: organism-based; settings: in vivo
Mus musculus [10] = test: Toxicity in DBA/1J mouse collagen-induced arthritis model assessed as effect on hemoglobin concentration at 30 mg/kg, ip administered every morning for 12 to 14 days measured post last dose relative to vehicle-treated control; assay type: organism-based; settings: in vivo
[11] = molecular target: T1, Protein deacetylase HDAC6 (Homo sapiens) (UniProt Q9UBN7); settings: 5 to 1000 nM
T1 sequence (whole entry): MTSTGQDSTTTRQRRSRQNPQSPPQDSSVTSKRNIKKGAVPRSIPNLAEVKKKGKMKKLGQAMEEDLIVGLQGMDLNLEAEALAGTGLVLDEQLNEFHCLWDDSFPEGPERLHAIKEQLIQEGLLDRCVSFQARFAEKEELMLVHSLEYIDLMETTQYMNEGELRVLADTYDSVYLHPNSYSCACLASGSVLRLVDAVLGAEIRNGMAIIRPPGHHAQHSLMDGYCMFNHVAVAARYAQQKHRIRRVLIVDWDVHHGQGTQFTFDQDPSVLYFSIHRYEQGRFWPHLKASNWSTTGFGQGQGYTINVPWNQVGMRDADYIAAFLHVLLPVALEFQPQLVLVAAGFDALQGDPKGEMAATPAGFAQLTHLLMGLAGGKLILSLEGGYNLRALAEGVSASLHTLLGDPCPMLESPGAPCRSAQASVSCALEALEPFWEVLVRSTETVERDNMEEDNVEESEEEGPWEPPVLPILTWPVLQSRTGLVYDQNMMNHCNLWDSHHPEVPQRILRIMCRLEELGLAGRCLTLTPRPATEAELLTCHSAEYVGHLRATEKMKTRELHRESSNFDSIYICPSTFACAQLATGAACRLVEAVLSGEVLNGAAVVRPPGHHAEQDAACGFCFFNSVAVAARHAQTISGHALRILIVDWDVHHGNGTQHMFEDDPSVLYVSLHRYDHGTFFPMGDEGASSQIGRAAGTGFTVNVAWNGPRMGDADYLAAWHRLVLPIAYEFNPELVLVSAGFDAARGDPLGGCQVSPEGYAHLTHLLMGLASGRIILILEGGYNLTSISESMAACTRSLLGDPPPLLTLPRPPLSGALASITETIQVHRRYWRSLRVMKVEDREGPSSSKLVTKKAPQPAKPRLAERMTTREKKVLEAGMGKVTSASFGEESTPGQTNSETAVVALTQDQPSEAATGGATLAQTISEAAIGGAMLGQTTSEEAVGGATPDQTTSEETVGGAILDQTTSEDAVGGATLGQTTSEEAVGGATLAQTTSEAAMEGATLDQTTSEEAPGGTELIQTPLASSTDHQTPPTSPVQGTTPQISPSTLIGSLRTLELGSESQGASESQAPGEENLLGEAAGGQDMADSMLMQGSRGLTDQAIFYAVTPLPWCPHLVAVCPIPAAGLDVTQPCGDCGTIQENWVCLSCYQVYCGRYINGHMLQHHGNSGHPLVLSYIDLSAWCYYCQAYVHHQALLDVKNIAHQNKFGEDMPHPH

[12] = molecular target: T1, Protein deacetylase HDAC6 (Homo sapiens); settings: 5 to 1000 nM; remark: listed apart in the source
[13] = molecular target: T1, Protein deacetylase HDAC6 (Homo sapiens); settings: 5 to 1000 nM; remark: listed apart in the source
[14] = molecular target: T1, Protein deacetylase HDAC6 (Homo sapiens); settings: 50 nM

Chain of Histone deacetylase 3/Nuclear receptor corepressor 2 (HDAC3/NCoR2) (O15379 whole entry, the tested form may be a part): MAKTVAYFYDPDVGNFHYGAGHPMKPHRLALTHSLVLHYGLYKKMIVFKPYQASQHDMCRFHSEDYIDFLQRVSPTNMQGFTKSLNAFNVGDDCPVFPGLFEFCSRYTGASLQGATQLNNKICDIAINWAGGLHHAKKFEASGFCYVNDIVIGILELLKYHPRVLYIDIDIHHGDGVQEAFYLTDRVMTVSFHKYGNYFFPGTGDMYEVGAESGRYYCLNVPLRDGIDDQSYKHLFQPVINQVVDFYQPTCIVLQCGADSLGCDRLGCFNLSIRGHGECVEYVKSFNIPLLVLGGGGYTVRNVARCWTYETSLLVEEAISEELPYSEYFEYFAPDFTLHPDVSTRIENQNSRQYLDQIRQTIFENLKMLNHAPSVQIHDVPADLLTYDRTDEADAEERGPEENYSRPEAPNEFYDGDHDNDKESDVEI
Chain of Histone deacetylase 3/Nuclear receptor corepressor 2 (HDAC3/NCoR2) (Q9Y618 whole entry, further chain, the tested form may be a part): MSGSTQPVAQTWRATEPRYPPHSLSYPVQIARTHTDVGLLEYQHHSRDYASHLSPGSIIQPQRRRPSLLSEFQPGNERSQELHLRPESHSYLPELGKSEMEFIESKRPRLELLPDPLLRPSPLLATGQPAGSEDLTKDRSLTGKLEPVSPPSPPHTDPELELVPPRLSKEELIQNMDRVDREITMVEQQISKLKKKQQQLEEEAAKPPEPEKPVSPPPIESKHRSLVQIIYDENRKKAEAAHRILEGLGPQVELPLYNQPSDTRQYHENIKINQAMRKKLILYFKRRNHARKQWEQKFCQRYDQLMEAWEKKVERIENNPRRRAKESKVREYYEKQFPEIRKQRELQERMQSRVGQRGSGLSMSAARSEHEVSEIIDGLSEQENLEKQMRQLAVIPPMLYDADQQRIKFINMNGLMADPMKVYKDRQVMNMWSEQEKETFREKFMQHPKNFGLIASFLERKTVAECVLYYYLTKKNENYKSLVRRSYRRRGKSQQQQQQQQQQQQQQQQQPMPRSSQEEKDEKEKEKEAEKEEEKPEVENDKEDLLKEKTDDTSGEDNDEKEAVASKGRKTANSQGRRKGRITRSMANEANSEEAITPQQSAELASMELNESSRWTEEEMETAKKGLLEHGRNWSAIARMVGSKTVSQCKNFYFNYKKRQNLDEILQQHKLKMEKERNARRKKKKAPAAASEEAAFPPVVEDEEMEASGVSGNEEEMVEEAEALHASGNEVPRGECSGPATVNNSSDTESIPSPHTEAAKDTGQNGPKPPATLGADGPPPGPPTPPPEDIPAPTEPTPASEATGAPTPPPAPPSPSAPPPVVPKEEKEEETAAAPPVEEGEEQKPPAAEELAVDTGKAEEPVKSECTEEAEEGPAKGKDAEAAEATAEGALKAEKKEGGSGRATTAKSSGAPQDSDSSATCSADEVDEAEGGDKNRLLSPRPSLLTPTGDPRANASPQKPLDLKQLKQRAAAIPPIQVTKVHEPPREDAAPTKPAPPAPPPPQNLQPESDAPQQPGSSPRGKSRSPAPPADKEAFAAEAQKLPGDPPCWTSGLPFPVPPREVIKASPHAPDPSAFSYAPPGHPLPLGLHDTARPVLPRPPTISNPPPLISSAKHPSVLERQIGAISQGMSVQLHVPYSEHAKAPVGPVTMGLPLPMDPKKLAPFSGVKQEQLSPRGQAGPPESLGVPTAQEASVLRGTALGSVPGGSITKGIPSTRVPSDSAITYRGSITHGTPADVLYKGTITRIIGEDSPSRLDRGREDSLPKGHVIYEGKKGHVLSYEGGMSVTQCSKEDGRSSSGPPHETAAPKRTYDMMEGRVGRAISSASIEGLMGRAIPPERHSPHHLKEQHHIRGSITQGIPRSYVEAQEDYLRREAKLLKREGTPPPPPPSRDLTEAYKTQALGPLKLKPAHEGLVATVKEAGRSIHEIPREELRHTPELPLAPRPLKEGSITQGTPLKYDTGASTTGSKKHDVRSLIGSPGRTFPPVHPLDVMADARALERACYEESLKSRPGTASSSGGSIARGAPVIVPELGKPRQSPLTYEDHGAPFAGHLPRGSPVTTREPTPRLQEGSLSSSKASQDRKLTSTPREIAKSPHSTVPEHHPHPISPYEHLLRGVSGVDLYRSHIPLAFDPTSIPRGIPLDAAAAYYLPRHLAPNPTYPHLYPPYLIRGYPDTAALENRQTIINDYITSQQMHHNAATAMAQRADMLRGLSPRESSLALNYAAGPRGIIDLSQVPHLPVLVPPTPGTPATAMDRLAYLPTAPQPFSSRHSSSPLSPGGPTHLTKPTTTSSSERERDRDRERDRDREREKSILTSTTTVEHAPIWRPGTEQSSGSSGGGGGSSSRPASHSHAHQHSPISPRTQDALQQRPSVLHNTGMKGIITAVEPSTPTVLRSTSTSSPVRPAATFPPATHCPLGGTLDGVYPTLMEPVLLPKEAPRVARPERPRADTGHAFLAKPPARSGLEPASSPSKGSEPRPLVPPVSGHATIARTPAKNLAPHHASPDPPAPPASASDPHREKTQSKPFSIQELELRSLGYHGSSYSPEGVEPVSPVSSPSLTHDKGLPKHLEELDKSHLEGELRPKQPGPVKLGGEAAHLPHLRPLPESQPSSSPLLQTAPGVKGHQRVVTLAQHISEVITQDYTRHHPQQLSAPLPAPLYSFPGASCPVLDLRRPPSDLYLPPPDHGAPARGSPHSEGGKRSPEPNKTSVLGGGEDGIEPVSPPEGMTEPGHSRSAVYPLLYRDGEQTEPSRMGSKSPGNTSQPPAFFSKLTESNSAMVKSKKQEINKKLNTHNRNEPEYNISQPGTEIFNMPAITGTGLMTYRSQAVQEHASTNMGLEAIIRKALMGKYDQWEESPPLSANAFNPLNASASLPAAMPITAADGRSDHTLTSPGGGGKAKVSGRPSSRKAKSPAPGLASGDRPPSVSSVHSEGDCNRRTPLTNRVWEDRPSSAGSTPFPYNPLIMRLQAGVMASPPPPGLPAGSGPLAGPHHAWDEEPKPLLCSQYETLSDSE
Chain of Histone deacetylase 5 (Q9UQL6 whole entry, the tested form may be a part): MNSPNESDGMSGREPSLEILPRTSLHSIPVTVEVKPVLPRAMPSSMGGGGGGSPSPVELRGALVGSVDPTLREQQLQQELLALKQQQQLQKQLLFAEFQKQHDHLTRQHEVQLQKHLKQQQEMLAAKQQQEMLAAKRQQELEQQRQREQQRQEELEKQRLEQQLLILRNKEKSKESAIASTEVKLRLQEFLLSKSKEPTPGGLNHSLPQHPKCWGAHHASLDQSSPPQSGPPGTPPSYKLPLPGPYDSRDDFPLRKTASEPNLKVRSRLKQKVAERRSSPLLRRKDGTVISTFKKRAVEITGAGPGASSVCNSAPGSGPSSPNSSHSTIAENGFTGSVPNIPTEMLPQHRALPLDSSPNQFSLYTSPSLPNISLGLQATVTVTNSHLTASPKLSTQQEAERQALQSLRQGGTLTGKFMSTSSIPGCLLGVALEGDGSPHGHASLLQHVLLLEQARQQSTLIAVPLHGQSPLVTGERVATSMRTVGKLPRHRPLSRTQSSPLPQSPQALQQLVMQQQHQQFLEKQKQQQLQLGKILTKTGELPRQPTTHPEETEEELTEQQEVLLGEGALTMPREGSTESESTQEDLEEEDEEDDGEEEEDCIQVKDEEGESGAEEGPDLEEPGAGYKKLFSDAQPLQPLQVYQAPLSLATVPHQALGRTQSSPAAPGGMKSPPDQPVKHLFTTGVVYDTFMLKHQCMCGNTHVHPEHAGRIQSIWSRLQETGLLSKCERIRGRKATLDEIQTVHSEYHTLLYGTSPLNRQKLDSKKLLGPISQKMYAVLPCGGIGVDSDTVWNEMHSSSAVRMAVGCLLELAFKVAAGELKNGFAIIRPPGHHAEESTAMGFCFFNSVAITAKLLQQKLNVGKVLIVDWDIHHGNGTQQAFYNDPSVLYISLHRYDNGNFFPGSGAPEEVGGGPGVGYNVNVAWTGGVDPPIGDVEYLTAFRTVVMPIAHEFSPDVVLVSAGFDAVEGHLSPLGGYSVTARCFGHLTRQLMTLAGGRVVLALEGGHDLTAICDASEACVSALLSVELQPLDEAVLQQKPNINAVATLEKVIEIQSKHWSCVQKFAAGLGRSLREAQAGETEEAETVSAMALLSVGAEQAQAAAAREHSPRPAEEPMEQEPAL
Chain of Histone deacetylase 1 (Q13547 whole entry): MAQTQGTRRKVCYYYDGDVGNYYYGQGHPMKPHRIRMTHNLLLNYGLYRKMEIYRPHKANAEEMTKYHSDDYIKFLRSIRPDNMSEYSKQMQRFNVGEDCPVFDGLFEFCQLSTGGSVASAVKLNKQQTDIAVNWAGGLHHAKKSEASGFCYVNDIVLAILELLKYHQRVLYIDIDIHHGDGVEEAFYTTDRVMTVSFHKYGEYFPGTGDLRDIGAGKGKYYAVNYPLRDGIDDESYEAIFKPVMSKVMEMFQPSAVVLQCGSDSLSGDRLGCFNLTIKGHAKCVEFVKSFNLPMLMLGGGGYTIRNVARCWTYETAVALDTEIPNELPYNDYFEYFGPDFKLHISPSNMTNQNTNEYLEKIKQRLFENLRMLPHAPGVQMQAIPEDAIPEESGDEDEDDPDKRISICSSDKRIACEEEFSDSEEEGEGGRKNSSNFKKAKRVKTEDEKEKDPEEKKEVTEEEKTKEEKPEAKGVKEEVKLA

## CN1C(=O)C2CN(Cc3c2c2ccccc2n3Cc2ccc(C(=O)NO)cc2)C1=O (stereo not drawn)
Histone deacetylase 1
  Ki: 358 nM
[1]
  Ki: 306 nM
Histone deacetylase 5
  Ki: 701 nM
[2]
  inhibition (INH): Not Active
HEL
  Activity: inactive
PBMC
  Activity: Non-Toxic
Mus musculus [3]
  inhibition: Active
Mus musculus [4]
  inhibition: Active
Mus musculus [5]
  Activity: Active
Mus musculus [6]
  Activity: Active
Mus musculus [7]
  Activity: Active
Mus musculus [8]
  Activity: Non-Toxic
Mus musculus [9]
  Activity: Non-Toxic
Mus musculus [10]
  Activity: Non-Toxic
[11]
  inhibition: Active
[12]
  inhibition: Active
[13]
  inhibition: Active
[14]
  inhibition: Active
